Entries after “also recorded” stand apart in the source; their conditions may differ.

For data set [1] the following is noted: intranasal administration; cited from earlier work.
The test system of data set [2] is premenopausal women with female sexual dysfunction. The experiment in a line: Protocol-directed blood pressure-related withdrawals after randomization. It counts as in vivo, human. Put shortly: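 Ambulatory BP records were screened manually and programmatically for SBP ≥150 mmHg, DBP ≥95 mmHg, SBP rise ≥30 mmHg or DBP rise ≥15 mmHg. Flagged reports went to safety staff, including a hypertension expert blinded to treatment, who also reviewed activities, HR and other medications. Participants meeting the prespecified criteria (absolute level, change from baseline, duration) were withdrawn.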

In data set [3] the test system is men with erectile dysfunction. The following applies: single sc doses of 4–6 mg; cited from earlier work.
For data set [4], the system named is premenopausal women with female sexual dysfunction. The experiment in a line: Ambulatory BP and heart rate monitoring after in-clinic subcutaneous doses. It is filed as in vivo, human. The following applies: for Increase in ambulatory SBP relative to placebo (abstract): second of two doses, 0 to 4-h postdose interval. Put shortly: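 Premenopausal women aged ≥21 years were randomized 1:1:1:1 to placebo or 0.75, 1.25 or 1.75 mg sc (anterior thigh or abdomen). The ambulatory monitor was fitted before each in-clinic dose and recorded at 15-min intervals. Baseline was the single-blind in-clinic placebo dose, and changes were placebo-subtracted over 0–4, >4–8, >8–24 and 0–24 h. SBP shifts were counted per 15 min against thresholds of 10/15 mmHg change and 150/160 mmHg absolute.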

The conditions of data set [5]: high sc doses, men with erectile dysfunction; cited from earlier work.
Data set [6] has as its system premenopausal women with female sexual dysfunction. Nature of the data set: Treatment-emergent adverse events, 12-week double-blind treatment. It is filed as in vivo, human. The note with it: all bremelanotide dosages; no marked dosage dependence. The gist of the method: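 Adverse events were queried at every clinic visit after screening. Physical examination, vital signs, 12-lead ECG and clinical laboratory tests were also performed. Events were tabulated in all participants given at least one double-blind dose.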

The nature of data set [7]: Plasma pharmacokinetics after in-clinic subcutaneous doses. It counts as in vivo, human. The note with it: for Cmax, mean: plasma, LC-MS/MS. The gist of the method:
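Blood was sampled predose and at 0.5, 1.0 and 2.0 h postdose at both double-blind in-clinic sc dosing visits (0.75, 1.25 or 1.75 mg). Plasma was assayed by validated LC-MS/MS. Noncompartmental analysis gave Cmax, Tmax, […] and AUC(0–2). For each dose level and visit, mean Cmax, range and coefficient of variation were reported.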

Where [8] appears, read: initial in-clinic dose, linear regression, all dose levels.

With `CCCC[C@H](NC(C)=O)C(=O)N[C@H]1CC(=O)NCCCC[C@@H](C(=O)O)NC(=O)[C@H](Cc2c[nH]c3ccccc23)NC(=O)[C@H](CCCN=C(N)N)NC(=O)[C@@H](Cc2ccccc2)NC(=O)[C@H](Cc2cnc[nH]2)NC1=O` [bremelanotide], in data set [1], the Variability in bioavailability result is given as “wide variability in bioavailability”. Moreover, the “Participants withdrawn after randomization (BP-related)” value worked out at 4% in data set [2] (after a 0.75-mg dose, of 100); 9% in data set [2] (after a 1.25-mg dose, of 99); 7% in data set [2] (after a 1.75-mg dose, of 98). In data set [3], the “Transient increases in clinic SBP” value is given as 4–5 mmHg. Moreover, the “Proportion of SBP shift events lasting 15 min or less” value in data set [4] (after bremelanotide dosing) is recorded as 88%. Moreover, in data set [4] (all bremelanotide doses), the “Number of clinically important shifts in SBP (>10 or >15 mmHg) lasting more than 30 min” value is “three”. In data set [4] (any bremelanotide group), the “Patients with SBP increase at least 15 mmHg for more than 30 min” value is listed as “No patient”. For the same compound, the “Patients with SBP more than 180 mmHg for more than 15 min” value in data set [4] (any bremelanotide group) is recorded as “No patient; also recorded: no sustained elevations”. Moreover, in data set [4] (setting [8]), the “Relationship between maximal change in HR and Cmax” value is reported as “no relationship observed”. Moreover, the “Relationship between maximal change in SBP and Cmax” value in data set [4] (setting [8]) is “no relationship observed”. For the same compound, the “Duration of peak increases in ambulatory BP” value in data set [4] (sc doses, typically) is reported as “less than 15 min”. Moreover, the “Increase in ambulatory SBP relative to placebo (abstract)” value in data set [4] (1.25 mg sc, P 0.076) is listed as 3.0 mmHg; in data set [4] (1.75 mg sc, P 0.027), 3.2 mmHg. In addition, the “Mean HR reductions” value in data set [4] (subcutaneous doses, up to 8 h following administration) is 4.6–6.6 bpm. Besides, in data set [5], the Tmax is 0.5 to 1 h. Also, in data set [5], the mean half-life is 1.9 to 2.7 h. In data set [6], the “Most common adverse events” value is “nausea, flushing, and headache”. Besides, in data set [7] (0.75, 1.25, 1.75 mg sc, both in-clinic doses), the “Dose proportionality of pharmacokinetics” value was “dose proportionality; also recorded: dose-proportional increases in concentrations”. This compound yielded a Cmax in data set [7] (human, in vivo, sc, 0.75 mg) of 37.5 ng/mL. Besides, the “Cmax, mean” value is 37.3 ng/mL in data set [7] (second in-clinic dose 0.75 mg sc, n 89); 60.1 ng/mL in data set [7] (second in-clinic dose 1.25 mg sc, n 84); 77.7 ng/mL in data set [7] (second in-clinic dose 1.75 mg sc, n 88).

A word on the Tmax: it is the time from dosing to the highest level. What is called Cmax is the highest concentration seen after dosing.

Source of the values: paper PMC5338879 (Journal of Hypertension, 2016).
